Assay results from ChEMBL document CHEMBL1152271, “Interrogating the bioactive pharmacophore of the latrunculin chemotype by investigating the metabolites of two taxonomically unrelated sponges” (J Med Chem, 2008).
Activity calls are given as the source filed them. No cut-off for these calls is given here.

Legend:
MDA-MB-435 [1] = assay: Cytotoxicity against human MDA-MB-435 cells 48 hrs by SRB assay; assay type: functional, cell-based; settings: MDA-MB-435, 48 h
MDA-MB-435 [2] = assay: Ratio of IC50 for human MDA-MB-435 cells to IC50 for human HCT116 cells; assay type: functional
HCT-116 = assay: Cytotoxicity against human HCT116 cells after 3 days by trypan blue assay; assay type: functional, cell-based; settings: HCT-116, 72 h
A10 [3] = assay: Disruption of microfilament in rat A10 cells at 9 uM after 18 hrs using DAPI staining by fluorescence microscopy; assay type: functional, cell-based
MC-38 [4] = assay: Cytotoxicity against mouse Colon 38 cells at 4.0 uM by disk diffusion soft agar colony formation assay; assay type: functional; settings: read-out: IZ
In short: (§1)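 Disk diffusion soft-agar colony formation assay with murine colon 38 cells. The compound is adsorbed onto a disk at a concentration similar to the other compounds tested. The read-out is the zone of inhibition (Z), recorded in mm.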

A10 [5] = assay: Disruption of microfilament in rat A10 cells at 5 uM after 18 hrs using DAPI staining by fluorescence microscopy
MC-38 [6] = assay: Cytotoxicity against mouse Colon 38 cells at 3.5 uM by disk diffusion soft agar colony formation assay; assay type: functional; settings: read-out: IZ; in short: as §1
MC-38 [7] = assay: Cytotoxicity against mouse Colon 38 cells at 1.9 uM by disk diffusion soft agar colony formation assay; assay type: functional; settings: read-out: IZ
In short: (§2)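 Soft agar disk diffusion colony formation assay with murine colon 38 cells, run alongside murine L1210 and CFU-GM. Compound adsorbed onto a disk at similar loadings across compounds. Read-out is the zone of inhibition (Z) in mm. Full method described previously.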

MC-38 [8] = assay: Cytotoxicity against mouse Colon 38 cells at 5.1 uM by disk diffusion soft agar colony formation assay; assay type: functional; settings: read-out: IZ; in short: as §2
MC-38 [9] = assay: Cytotoxicity against mouse Colon 38 cells at 1.1 uM by disk diffusion soft agar colony formation assay; assay type: functional; settings: read-out: IZ; in short: as §1

Row | Structure (SMILES) | IC50 (MDA-MB-435 [1]) | Ratio IC50 (MDA-MB-435 [2]) | IC50 (HCT-116) | Activity (A10 [3]) | zone of inhibition at 4 µM (MC-38 [4]) | Activity (A10 [5]) | zone of inhibition at 3.5 µM (MC-38 [6]) | zone of inhibition at 1.9 µM (MC-38 [7]) | zone of inhibition at 5.1 µM (MC-38 [8]) | zone of inhibition at 1.1 µM (MC-38 [9])
1 | C/C1=C/C(=O)O[C@@H]2C[C@@H](CC[C@H](C)C(=O)/C=C/C(O)CC1)O[C@@](O)([C@@H]1CSC(=O)N1)C2 (some centres undefined) | 30.5 µM | <0.6 | > 53 µM | inactive | – | – | – | – | – | –
2 | C/C1=C/C(=O)O[C@@H]2C[C@@H](CC[C@H](C)/C=C\[C@@H]3OC(C)(C)O[C@H]3CC1)O[C@@](O)([C@@H]1CSC(=O)N1)C2 | 7.9 µM | 1.5 | 5.1 µM | – | 21 mm | Active | – | – | – | –
3 | CO[C@]1([C@@H]2CSC(=O)N2)C[C@H]2C[C@@H](CC[C@H](C)/C=C\CC/C(C)=C\C(=O)O2)O1 [15-METHOXYLATRUNCULIN B] | 29.7 µM | 0.6 | 49 µM | – | – | inactive | – | – | – | –
4 | C/C1=C/C(=O)O[C@@H]2C[C@@H](CC[C@H](C)/C=C\CC1)O[C@@](O)([C@H]1CSC(=O)N1)C2 [16-EPI-LATRUNCULIN B] | 17 µM | 0.5 | 38 µM | – | – | Active | – | – | – | –
5 | C/C1=C/C(=O)O[C@@H]2C[C@@H](CC[C@H](C)/C=C\[C@H](O)[C@@H](O)CC1)O[C@@](O)([C@H]1CSC(=O)N1)C2 [18-EPI-LATRUNCULOL A] | > 50 µM | >9.1 | 5.5 µM | – | – | inactive | 17 mm | – | – | –
6 | C/C(=C/C(=O)O)CC/C=C\[C@@H](C)CC[C@@H]1CC=CC(=O)O1 [LATRUNCULEIC ACID] | 26.1 µM | 0.5 | 48 µM | – | – | inactive | – | – | – | –
7 | C/C1=C/C(=O)O[C@@H]2C[C@@H](CC[C@H](C)/C=C\C=C\CC1)O[C@@](O)([C@@H]1CSC(=O)N1)C2 [LATRUNCULIN A] | 2.8 µM | 2.5 | 1.1 µM | – | – | Active | – | 9 mm | – | –
8 | C/C1=C/C(=O)O[C@@H]2C[C@@H](CC[C@H](C)/C=C\CC1)O[C@@](O)([C@@H]1CSC(=O)N1)C2 [LATRUNCULIN B] | 4.8 µM | 0.7 | 7.1 µM | – | – | Active | – | – | 13 mm | –
9 | C/C1=C/C(=O)O[C@@H](CC(O)[C@@H]2CSC(=O)N2)C[C@H](O)CC[C@H](C)/C=C\CC1 (some centres undefined) [LATRUNCULIN C] | 34.3 µM | <0.3 | > 100 µM | – | – | inactive | – | – | – | –
10 | C/C1=C/C(=O)O[C@@H]2C[C@@H](CC[C@H](C)/C=C\[C@H](O)[C@@H](O)CC1)O[C@@](O)([C@@H]1CSC(=O)N1)C2 [LATRUNCULOL A] | 2.1 µM | 4.4 | 0.48 µM | – | – | Active | – | – | – | 23.5 mm
11 | CO[C@H]1/C=C\[C@@H](C)CC[C@@H]2C[C@H](C[C@](O)([C@@H]3CSC(=O)N3)O2)OC(=O)/C=C(/C)CC[C@@H]1O [LATRUNCULOL B] | 4 µM | 1.9 | 2.1 µM | – | – | Active | – | – | – | 19.5 mm
12 | C/C1=C/C(=O)O[C@@H]2C[C@@H](CC[C@H](C)/C=C\[C@H](O)[C@H](O)CC1)O[C@@](O)([C@@H]1CSC(=O)N1)C2 [LATRUNCULOL C] | 11.9 µM | <0.2 | > 53 µM | – | – | Active | – | – | – | –
13 | C/C1=C/C(=O)O[C@@H]2C[C@@H](CC[C@H](C)/C=C\CC(=O)CC1)O[C@@](O)([C@@H]1CSC(=O)N1)C2 [LATRUNCULONE B] | 1 µM | 1.1 | 0.92 µM | – | – | Active | – | – | – | 19.5 mm
